Results from ChEMBL document CHEMBL4325855 (Eur J Med Chem, 2019).
pKd: −log10 of the molar value. Active and inactive are the calls of the source. The rule behind the calls is not given here.

Key:
[1] = target: T1, Mitogen-activated protein kinase 8 (Homo sapiens, UniProt P45983); test: Binding affinity to human full-length JNK1 (M1 to Q384 residues) expressed in HEK293 cells measured after 1 hr by Kinomescan method; format: cell-based
Method in brief: (§1)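 Competition binding on a phage-display/cell-expressed kinase platform; each compound incubated with kinase 1 h at room temperature. Unbound kinase was captured on an immobilized affinity ligand and quantified by qPCR. N.A. means no inhibition below 40 µM.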

[2] = target: T2, Mitogen-activated protein kinase 10 (Homo sapiens, UniProt P53779); test: Binding affinity to human partial length JNK3 (V28 to Q422 residues) expressed in HEK293 cells at <40 uM after 1 hr by Kinomescan method; format: cell-based
T2 sequence (P53779 whole entry, the tested form may be a part): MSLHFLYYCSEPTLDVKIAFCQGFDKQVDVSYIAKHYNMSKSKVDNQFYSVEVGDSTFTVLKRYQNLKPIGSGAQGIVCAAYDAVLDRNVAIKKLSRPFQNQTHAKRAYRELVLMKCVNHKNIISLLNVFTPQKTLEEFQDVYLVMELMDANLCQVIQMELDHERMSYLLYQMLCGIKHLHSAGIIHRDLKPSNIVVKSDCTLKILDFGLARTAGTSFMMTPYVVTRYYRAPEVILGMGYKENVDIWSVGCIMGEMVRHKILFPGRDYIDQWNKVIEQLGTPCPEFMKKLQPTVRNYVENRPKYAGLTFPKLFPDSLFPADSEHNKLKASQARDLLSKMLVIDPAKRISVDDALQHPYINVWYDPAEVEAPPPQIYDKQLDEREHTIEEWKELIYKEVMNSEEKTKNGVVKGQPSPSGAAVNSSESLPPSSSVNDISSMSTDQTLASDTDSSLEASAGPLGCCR
Method in brief: (§2)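 Competition binding on a phage-display/cell-expressed kinase platform; each compound incubated with kinase 1 h at room temperature. Unbound kinase was captured on an immobilized affinity ligand and quantified by qPCR. […] N.A. means no inhibition below 40 µM.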

[3] = target: T3, Mitogen-activated protein kinase 9 (Homo sapiens, UniProt P45984); test: Binding affinity to human full-length JNK2 (M1 to Q382 residues) expressed in HEK293 cells at <40 uM after 1 hr by Kinomescan method; format: cell-based; method in brief: as §2
Target sequence in this assay (P45984 whole entry, looked up, the tested form may be a part): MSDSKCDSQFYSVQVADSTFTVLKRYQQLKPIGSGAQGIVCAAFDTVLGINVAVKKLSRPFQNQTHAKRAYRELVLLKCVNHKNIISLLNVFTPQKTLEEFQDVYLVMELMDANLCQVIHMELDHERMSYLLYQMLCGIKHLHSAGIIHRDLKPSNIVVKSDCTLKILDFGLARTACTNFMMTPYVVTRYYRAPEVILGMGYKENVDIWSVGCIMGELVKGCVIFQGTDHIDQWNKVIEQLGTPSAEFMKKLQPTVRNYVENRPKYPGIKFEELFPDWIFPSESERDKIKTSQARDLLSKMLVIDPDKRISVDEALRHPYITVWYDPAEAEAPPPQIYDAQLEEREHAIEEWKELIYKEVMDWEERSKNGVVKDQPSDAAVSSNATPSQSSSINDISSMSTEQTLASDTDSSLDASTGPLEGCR

[4] = target: T4, High affinity nerve growth factor receptor (Homo sapiens, UniProt P04629); test: Binding affinity to human partial length TRKA (G475 to G790 residues) expressed in HEK293 cells measured after 1 hr by Kinomescan method; format: cell-based
Target sequence in this assay (P04629 whole entry, the tested form may be a part): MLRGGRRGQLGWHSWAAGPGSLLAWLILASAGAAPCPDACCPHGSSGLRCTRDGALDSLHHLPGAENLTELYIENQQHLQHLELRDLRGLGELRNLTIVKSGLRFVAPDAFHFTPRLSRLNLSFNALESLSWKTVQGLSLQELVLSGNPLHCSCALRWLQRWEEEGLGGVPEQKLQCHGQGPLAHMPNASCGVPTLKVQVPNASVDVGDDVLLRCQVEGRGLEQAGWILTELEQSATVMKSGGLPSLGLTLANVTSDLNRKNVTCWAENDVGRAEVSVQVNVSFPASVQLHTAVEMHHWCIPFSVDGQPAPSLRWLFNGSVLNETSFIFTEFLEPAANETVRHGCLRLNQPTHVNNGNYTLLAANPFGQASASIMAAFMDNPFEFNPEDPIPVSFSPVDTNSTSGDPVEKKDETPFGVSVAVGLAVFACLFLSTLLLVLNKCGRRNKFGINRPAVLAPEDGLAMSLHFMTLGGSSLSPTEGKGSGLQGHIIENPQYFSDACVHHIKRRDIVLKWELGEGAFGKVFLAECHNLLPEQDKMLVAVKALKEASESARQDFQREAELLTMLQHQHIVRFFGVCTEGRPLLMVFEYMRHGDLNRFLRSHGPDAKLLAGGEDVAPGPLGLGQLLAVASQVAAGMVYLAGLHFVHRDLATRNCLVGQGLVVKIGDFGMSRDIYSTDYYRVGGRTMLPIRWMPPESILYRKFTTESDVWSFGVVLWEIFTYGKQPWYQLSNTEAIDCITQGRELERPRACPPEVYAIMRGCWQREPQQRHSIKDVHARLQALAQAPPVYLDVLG

[5] = target: BDNF/NT-3 growth factors receptor (Homo sapiens, UniProt Q16620); test: Binding affinity to human partial length TRKB (Q547 to G838 residues) expressed in HEK293 cells measured after 1 hr by Kinomescan method; format: cell-based
Chain of BDNF/NT-3 growth factors receptor (Q16620 whole entry, the tested form may be a part): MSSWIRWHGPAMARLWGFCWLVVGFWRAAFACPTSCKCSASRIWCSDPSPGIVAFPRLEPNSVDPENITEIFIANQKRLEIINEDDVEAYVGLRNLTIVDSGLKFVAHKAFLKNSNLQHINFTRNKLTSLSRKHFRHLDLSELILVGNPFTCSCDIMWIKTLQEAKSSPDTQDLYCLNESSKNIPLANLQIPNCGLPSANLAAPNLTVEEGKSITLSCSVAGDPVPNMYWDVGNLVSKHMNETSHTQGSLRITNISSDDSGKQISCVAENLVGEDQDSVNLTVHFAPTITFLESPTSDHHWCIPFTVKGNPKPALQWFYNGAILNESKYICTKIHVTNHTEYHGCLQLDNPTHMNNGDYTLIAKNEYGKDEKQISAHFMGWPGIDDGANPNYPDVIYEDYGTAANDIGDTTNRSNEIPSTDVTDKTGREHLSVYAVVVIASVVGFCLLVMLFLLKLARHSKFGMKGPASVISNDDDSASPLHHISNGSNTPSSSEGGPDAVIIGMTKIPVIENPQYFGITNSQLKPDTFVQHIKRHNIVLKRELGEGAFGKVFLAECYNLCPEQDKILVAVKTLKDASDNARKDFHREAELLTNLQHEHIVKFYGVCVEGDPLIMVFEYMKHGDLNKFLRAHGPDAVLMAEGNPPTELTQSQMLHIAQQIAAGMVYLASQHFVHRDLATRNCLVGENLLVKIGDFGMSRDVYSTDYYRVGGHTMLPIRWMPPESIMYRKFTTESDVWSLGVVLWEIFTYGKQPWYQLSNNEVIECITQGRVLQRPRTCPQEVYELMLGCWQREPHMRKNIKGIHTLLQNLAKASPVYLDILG

[6] = Cytotoxicity against human THP1-Blue cells assessed as effect on cell viability up to 50 uM after 24 hrs by CellTiter-Glo luminescent cell viability assay; format: cell-based
Method in brief: (§3)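 Viability of MonoMac-6 and THP-1Blue cells was tested with compound up to 50 µM for 24 h at 37 °C, 5% CO2. After 30 min equilibration to room temperature, CellTiter-Glo reagent was added and luminescence read. IC50 was derived from percent inhibition vs log concentration, at least five points.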

[7] = target: T5, c-Jun N-terminal kinase, JNK (Homo sapiens, UniProt P45983+P53779+P45984); test: Inhibition of JNK in human THP1-Blue cells assessed as reduction in LPS-induced NFkappaB/AP1 activation preincubated for 30 mins followed by LPS-stimulation and measured after 24 hrs by quanti-blue staining based alkaline phosphatase reporter gene assay; format: cell-based
MONO-MAC-6 = test: Cytotoxicity against human MONO-MAC-6 cells assessed as effect on cell viability up to 50 uM after 24 hrs by CellTiter-Glo luminescent cell viability assay; format: cell-based; settings: mono-mac-6, 24 h; method in brief: as §3
[8] = target: T2, Mitogen-activated protein kinase 10; test: Binding affinity to human partial length JNK3 (V28 to Q422 residues) expressed in HEK293 cells measured after 1 hr by Kinomescan method; format: cell-based; method in brief: as §1
[9] = target: T5, c-Jun N-terminal kinase, JNK; test: Inhibition of JNK in human MONO-MAC-6 cells assessed as reduction in LPS-induced IL6 production preincubated for 30 mins followed by LPS-stimulation and measured after 24 hrs by ELISA; format: cell-based
Method in brief: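 MonoMac-6 cells, 2 × 10^5/well in medium with 3% endotoxin-free FBS, were pretreated 30 min with compound or DMSO, then stimulated with 250 ng/ml LPS for 24 h. IL-6 in the supernatant was measured by human IL-6 ELISA. IC50 came from percent inhibition vs log concentration (at least five points); triplicate samples, representative of three experiments.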

[10] = target: T3, Mitogen-activated protein kinase 9; test: Binding affinity to human full-length JNK2 (M1 to Q382 residues) expressed in HEK293 cells measured after 1 hr by Kinomescan method; format: cell-based; method in brief: as §1
Target sequence in this assay (P45984 whole entry, the tested form may be a part): as the sequence (P45984 whole entry, looked up, the tested form may be a part) above

[11] = test system: Transcription factor AP-1 (Homo sapiens); test: Inhibition of LPS-induced c-Jun phosphorylation at ser73 residues in human MONO-MAC-6 cells at 6.25 to 50 uM preincubated for 30 mins followed by LPS-stimulation and measured after 30 mins by Western blot analysis
[12] = target: Casein kinase I isoform delta (Homo sapiens) (UniProt P48730); test: Inhibition of ligand binding to human full-length CK1delta (M1 to K409 residues) expressed in bacterial expression system at 10 uM measured after 1 hr by Kinomescan method relative to control
Chain of Casein kinase I isoform delta (Homo sapiens) (P48730 whole entry, looked up, the tested form may be a part, canonical isoform): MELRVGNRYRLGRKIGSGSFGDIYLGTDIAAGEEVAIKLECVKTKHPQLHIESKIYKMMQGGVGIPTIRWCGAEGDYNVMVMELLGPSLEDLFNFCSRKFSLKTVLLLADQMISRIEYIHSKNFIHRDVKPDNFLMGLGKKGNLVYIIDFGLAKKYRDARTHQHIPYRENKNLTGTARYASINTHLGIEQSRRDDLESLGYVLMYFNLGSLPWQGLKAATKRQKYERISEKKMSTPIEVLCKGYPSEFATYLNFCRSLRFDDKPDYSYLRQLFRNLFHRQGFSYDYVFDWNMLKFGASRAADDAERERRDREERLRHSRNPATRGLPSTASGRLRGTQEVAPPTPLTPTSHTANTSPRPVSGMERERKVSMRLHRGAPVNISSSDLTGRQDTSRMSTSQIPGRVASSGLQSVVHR
Method in brief: (§4)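 Binding ran 1 h at room temperature. Kinase not bound to compound was captured by an immobilized affinity ligand and measured by qPCR, in duplicate.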

[13] = target: T3, Mitogen-activated protein kinase 9; test: Inhibition of ligand binding to human full-length JNK2 (M1 to Q382 residues) expressed in HEK293 cells at 10 uM measured after 1 hr by Kinomescan method relative to control; format: cell-based; method in brief: as §4
Target sequence in this assay (P45984 whole entry, looked up, the tested form may be a part): as the sequence (P45984 whole entry, looked up, the tested form may be a part) above

[14] = target: T2, Mitogen-activated protein kinase 10; test: Inhibition of ligand binding to human partial length JNK3 (V28 to Q422 residues) expressed in HEK293 cells at 10 uM measured after 1 hr by Kinomescan method relative to control; format: cell-based; method in brief: as §4
[15] = target: T4, High affinity nerve growth factor receptor; test: Inhibition of ligand binding to human partial length TRKA (G475 to G790 residues) expressed in HEK293 cells at 10 uM measured after 1 hr by Kinomescan method relative to control; format: cell-based; method in brief: as §4
Target sequence in this assay (P04629 33-796 limits assumed): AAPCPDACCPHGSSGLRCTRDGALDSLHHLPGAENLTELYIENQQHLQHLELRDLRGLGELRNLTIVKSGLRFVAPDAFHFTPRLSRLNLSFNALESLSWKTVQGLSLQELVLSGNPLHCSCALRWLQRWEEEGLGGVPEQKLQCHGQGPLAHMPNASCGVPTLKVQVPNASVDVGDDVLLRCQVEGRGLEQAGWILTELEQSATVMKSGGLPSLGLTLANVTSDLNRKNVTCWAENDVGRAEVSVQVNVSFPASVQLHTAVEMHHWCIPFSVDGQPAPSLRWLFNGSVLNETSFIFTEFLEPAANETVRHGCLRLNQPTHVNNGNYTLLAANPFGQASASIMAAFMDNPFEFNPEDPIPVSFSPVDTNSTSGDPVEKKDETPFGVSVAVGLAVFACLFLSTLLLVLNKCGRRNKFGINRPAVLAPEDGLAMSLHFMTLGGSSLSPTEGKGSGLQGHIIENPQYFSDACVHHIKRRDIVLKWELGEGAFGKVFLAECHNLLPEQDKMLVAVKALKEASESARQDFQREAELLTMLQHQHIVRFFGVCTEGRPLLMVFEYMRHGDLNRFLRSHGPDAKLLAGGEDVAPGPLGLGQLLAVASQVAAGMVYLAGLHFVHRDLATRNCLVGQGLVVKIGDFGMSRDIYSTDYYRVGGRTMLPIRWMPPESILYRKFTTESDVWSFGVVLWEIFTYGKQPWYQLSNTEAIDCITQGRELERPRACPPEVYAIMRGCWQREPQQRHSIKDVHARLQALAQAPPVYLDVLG

[16] = target: T1, Mitogen-activated protein kinase 8; test: Inhibition of ligand binding to human full-length JNK1 (M1 to Q384 residues) expressed in HEK293 cells at 10 uM measured after 1 hr by Kinomescan method relative to control; format: cell-based; method in brief: as §4
[17] = Lipophilicity, log P of the compound; format: physicochemical; settings: octanol/water

T1 sequence (P45983 whole entry, the tested form may be a part): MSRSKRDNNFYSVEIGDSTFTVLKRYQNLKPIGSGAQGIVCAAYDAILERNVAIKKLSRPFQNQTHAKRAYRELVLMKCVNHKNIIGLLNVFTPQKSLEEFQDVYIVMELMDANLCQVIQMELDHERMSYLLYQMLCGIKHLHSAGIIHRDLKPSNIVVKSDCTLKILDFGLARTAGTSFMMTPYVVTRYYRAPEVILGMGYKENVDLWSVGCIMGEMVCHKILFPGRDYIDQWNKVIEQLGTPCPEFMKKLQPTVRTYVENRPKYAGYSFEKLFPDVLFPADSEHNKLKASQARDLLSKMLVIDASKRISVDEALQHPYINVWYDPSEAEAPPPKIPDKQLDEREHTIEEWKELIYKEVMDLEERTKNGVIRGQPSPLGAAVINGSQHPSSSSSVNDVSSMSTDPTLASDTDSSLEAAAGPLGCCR

Row | IC50 [7] | inhibition [7] | pKd [8] | IC50 [9] | inhibition [9] | pKd [10] | inhibition [11] | inhibition [12] | inhibition [13] | inhibition [14] | inhibition [15] | inhibition [16] | logP [17] | SMILES | pKd [1] | Activity [2] | Activity [3] | pKd [4] | pKd [5] | Activity [6] | Activity (MONO-MAC-6)
1 |  |  |  |  |  |  |  |  |  |  |  |  |  | O=C1c2ccccc2-n2c1nc1ccccc1c2=O [TRYPTANTHRIN] | 4.64 | inactive | inactive | 5.04 | 5.14 |  | 
2 | 2500 nM | Dose-dependent effect | 7.12 | 3300 nM | Dose-dependent effect | 6.13 | Active |  |  |  |  |  |  | CCOC(=O)CO/N=C1\c2ccccc2-c2nc3ccccc3nc21 | 7.66 |  |  |  |  | Non-Toxic | Non-Toxic
3 |  | Dose-dependent effect |  |  | Dose-dependent effect |  |  | > 90% | > 90% | > 90% | > 90% | > 90% | 2.92 | O=c1c2ccccc2nc2n1-c1ccccc1/C2=N\O |  |  |  | 5.96 |  |  | 
